Calls of active or inactive are those of the source. The calls are words filed in the database; no cut-off is given here.
What was measured:
[1] = target: Tryptophan 2,3-dioxygenase (Mus musculus, UniProt P48776); experiment: Inhibition of mouse TDO in P815 clone 12 cells by HPLC analysis; format: cell-based
[2] = target: T1, Indoleamine 2,3-dioxygenase 1 (Homo sapiens, UniProt P14902); experiment: Inhibition of human IDO1 transfected in mouse P815B clone-6 cells by HPLC analysis; format: cell-based
Target sequence in this assay (P14902 whole entry): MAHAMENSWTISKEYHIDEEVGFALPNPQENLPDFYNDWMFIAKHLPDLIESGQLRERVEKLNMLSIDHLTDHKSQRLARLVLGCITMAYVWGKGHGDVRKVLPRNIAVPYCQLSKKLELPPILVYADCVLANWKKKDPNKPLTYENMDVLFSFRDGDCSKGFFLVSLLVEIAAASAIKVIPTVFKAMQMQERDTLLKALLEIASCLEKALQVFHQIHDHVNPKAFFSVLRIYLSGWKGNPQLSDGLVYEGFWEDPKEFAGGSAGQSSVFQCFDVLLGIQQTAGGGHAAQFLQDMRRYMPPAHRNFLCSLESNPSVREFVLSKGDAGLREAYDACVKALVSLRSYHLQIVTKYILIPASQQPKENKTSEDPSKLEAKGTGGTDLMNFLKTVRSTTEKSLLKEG

[3] = target: T1, Indoleamine 2,3-dioxygenase 1; experiment: Inhibition of human recombinant N-terminal His-tagged IDO1 (Ala2 to Gly403) overexpressed in Escherichia coli BL21 at pH 6.5 after 60 mins by HPLC analysis
Target sequence in this assay (P14902 whole entry): as above

HepG2 = experiment: Cytotoxicity against human HepG2 cells after 24 hrs by MTS-PMS assay; format: functional; conditions: HepG2, 24 h, read-out: LD50 (the source's name)
Outline: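 Hep G2 cells (2 × 10⁴ per well) in IMDM with 10% FCS exposed to compound titrated 0.001–100 μM for 24 h at 37 °C; living cells counted by MTS/PMS assay; LD₅₀ reported as mean of at least two independent assays with standard deviation.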

[4] = target: Tryptophan 2,3-dioxygenase (Homo sapiens, UniProt P48775); experiment: Inhibition of human TDO transfected in mouse P815B clone 19 cells by HPLC analysis; format: cell-based
Tryptophan 2,3-dioxygenase (Homo sapiens, UniProt P48775), sequence (P48775 whole entry): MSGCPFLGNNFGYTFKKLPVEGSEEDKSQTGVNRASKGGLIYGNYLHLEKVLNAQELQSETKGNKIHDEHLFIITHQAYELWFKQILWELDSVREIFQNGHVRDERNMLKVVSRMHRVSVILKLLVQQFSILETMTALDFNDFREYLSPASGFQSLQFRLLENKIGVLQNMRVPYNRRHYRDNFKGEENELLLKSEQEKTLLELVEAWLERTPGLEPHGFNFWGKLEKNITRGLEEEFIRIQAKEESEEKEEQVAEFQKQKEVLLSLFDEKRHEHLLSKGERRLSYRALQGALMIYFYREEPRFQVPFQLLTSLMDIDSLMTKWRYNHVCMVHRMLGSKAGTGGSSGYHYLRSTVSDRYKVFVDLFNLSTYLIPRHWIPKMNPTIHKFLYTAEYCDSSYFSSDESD

[5] = target: T1, Indoleamine 2,3-dioxygenase 1; experiment: Inhibition of human IDO1 transfected in HEK293 clone 6 cells by HPLC analysis; format: cell-based
Target sequence in this assay (P14902 whole entry, looked up): as the sequence (P14902 whole entry) above

[6] = target: Indoleamine 2,3-dioxygenase 1 (Mus musculus, UniProt P28776); experiment: Inhibition of mouse IDO1 in P815 clone 6 cells by HPLC analysis; format: cell-based
Indoleamine 2,3-dioxygenase 1 (Mus musculus, UniProt P28776), sequence (P28776 whole entry): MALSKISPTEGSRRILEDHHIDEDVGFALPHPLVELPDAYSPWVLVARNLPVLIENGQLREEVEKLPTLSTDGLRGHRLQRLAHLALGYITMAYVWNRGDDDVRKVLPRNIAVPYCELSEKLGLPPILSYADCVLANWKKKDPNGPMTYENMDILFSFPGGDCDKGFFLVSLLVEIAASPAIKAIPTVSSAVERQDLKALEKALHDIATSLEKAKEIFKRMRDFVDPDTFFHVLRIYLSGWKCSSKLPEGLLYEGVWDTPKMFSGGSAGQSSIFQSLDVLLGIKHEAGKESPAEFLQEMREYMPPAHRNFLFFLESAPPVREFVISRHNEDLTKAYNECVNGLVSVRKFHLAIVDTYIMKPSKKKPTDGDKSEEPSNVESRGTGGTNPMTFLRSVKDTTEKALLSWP
Outline: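 Murine mastocytoma P815 stably transfected cells were used: P815-mIDO1 clone 6 for mouse IDO1 and P815B-hIDO1 clone 6 for human IDO1. Cells with inhibitor were incubated at 37 °C until under 50% of tryptophan was consumed, as tracked in control wells by pDMAB absorbance at 480 nm. Supernatant was TCA-precipitated, and tryptophan and kynurenine were quantified by C18 HPLC. Values are the mean of ≥2 independent assays.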

[7] = target: T1, Indoleamine 2,3-dioxygenase 1; conditions: at 1 mM
Target sequence in this assay (P14902 whole entry, looked up): as the sequence (P14902 whole entry) above

physchem = conditions: pH 2

Tryptophan 2,3-dioxygenase (Mus musculus, UniProt P48776), sequence (P48776 whole entry): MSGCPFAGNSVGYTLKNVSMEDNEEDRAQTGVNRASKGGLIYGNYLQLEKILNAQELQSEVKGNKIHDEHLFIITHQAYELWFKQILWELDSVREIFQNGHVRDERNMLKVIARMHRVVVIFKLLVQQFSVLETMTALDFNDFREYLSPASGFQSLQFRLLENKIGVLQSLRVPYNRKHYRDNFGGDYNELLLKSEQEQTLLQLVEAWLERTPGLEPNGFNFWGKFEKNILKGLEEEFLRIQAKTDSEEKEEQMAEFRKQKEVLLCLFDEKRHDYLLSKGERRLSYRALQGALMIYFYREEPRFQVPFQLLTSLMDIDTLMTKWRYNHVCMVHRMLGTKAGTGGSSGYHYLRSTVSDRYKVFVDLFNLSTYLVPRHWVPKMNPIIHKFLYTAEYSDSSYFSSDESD

Structure (SMILES)	IC50 [1]	IC50 [3]	CC50 (HepG2)	IC50 [4]	inhibition [5]	IC50 [6]	inhibition [7]	also measured
Oc1cccc(-c2c[nH]nn2)c1	> 100 µM	310 µM	> 100 µM	> 100 µM	Active	1.3 µM		IC50 [2]: > 100 µM
CCn1nncc1-c1ccccc1							inactive	
Cc1ccc(N)cc1-c1c[nH]nn1		3200 µM						
c1cc(-c2cnn[nH]2)ccn1		85 µM						pKa (physchem): 7.85
Brc1ccccc1-c1cnn[nH]1			> 100 µM		Active			
c1cc(-c2c[nH]cn2)ccn1		1800 µM						
Fc1ccc(-c2cnn[nH]2)cc1			> 100 µM		Active			
c1ccc(-c2cnnn2-c2ccccc2)cc1							inactive	
CCn1cc(-c2ccccc2)nn1							inactive	
c1ccc(-c2ccncn2)cc1							inactive	
Clc1ccccc1-c1cnn[nH]1			> 100 µM		Active			
c1cc(-c2ccncc2)ccn1							inactive	
Clc1cccc(-c2cnnn2-c2ccccc2)c1							inactive	
Fc1ccccc1-c1c[nH]nn1	> 100 µM	80 µM	> 100 µM	> 100 µM	Active	0.63 µM		IC50 [2]: 70 µM
C1=C(c2c[nH]nn2)CCCC1							inactive	
Cc1ccccc1-c1c[nH]nn1	> 100 µM	39 µM	> 100 µM	> 100 µM	Active	1.7 µM		IC50 [2]: > 100 µM
Cn1cc(-c2cccc(Cl)c2)nn1							inactive	
Fc1ccc(-c2c[nH]nn2)cc1	> 100 µM	190 µM		> 100 µM		2.1 µM		IC50 [2]: > 100 µM
Fc1ccc2c(/C=C/c3nnn[nH]3)c[nH]c2c1	17 µM		> 100 µM		Active	> 100 µM		
c1ccc(-c2ccncc2)cc1							inactive	
c1ccc(Cn2cc(-c3ccccc3)nn2)cc1							inactive	
NCCc1ccccc1-c1c[nH]nn1							inactive	

Structure (SMILES)	IC50 [1]	IC50 [3]	CC50 (HepG2)	IC50 [4]	inhibition [5]	IC50 [6]	inhibition [7]	also measured
Nc1ccccc1-c1c[nH]nn1	> 100 µM	60 µM	> 100 µM	> 100 µM	Active	1.7 µM		IC50 [2]: > 100 µM
c1ccc(SCc2c[nH]nn2)cc1							inactive	
Oc1ccc(Cl)cc1-c1c[nH]nn1	> 100 µM		> 100 µM	> 100 µM	Active	0.002 µM		
CCc1ccccc1-c1c[nH]nn1	> 100 µM	230 µM	> 100 µM	> 100 µM	Active	13 µM		IC50 [2]: > 100 µM
Cc1ccc2[nH]nnc2c1							inactive	
Nc1nonc1/C(=N/O)Nc1ccc(F)c(Cl)c1			> 100 µM		Active			
c1c[nH]cn1 [IMIDAZOLE]								pKa (physchem): 14.5
CCn1ncc(-c2ccccc2)n1							inactive	
O=C(O)CCc1ccccc1-c1c[nH]nn1							inactive	
N#Cc1cccc(-c2c[nH]nn2)c1	> 100 µM	2.8 µM	> 100 µM	> 100 µM	Active	0.029 µM		IC50 [2]: 2.9 µM
O=Cc1ccccc1-c1c[nH]nn1		1300 µM						
Oc1ccccc1-c1c[nH]nn1	> 100 µM	15 µM	> 100 µM	> 100 µM	Active	0.022 µM		IC50 [2]: 1.7 µM
Brc1ccccc1-c1c[nH]nn1	> 100 µM	6.4 µM		> 100 µM		0.034 µM		IC50 [2]: 2.6 µM
Cn1nncc1-c1ccccc1							inactive	
Cc1cccc(NC(=O)C(F)(F)F)c1-c1c[nH]nn1		3000 µM						
CCCCn1cc(-c2ccccc2)nn1							inactive	
Oc1ccccc1-c1ccno1							inactive	
COc1ccccc1-c1cnnn1-c1ccccc1							inactive	
CNc1ccccc1-c1c[nH]nn1		1800 µM						
Cc1ccc(-c2c[nH]nn2)cc1		1000 µM						
CCCCn1nncc1-c1ccccc1							inactive	
Cc1ccc(Cl)cc1-c1c[nH]nn1	> 100 µM	4.3 µM	> 100 µM	> 100 µM	Active	0.12 µM		IC50 [2]: 14 µM

Structure (SMILES)	IC50 [1]	IC50 [3]	CC50 (HepG2)	IC50 [4]	inhibition [5]	IC50 [6]	inhibition [7]	also measured
FC(F)(F)c1cccc(-c2c[nH]nn2)c1	> 100 µM	6 µM	> 100 µM	> 100 µM	Active	0.07 µM		IC50 [2]: 9 µM
FC(F)(F)c1ccc(-c2c[nH]nn2)cc1		2300 µM						
Fc1ccc(-c2cnnn2-c2ccccc2)cc1							inactive	
Nc1nonc1C(=NO)Nc1ccc(F)c(Cl)c1	60 µM			70 µM				
c1ccc2[nH]nnc2c1							inactive	
c1ccc(Cn2nncc2-c2ccccc2)cc1							inactive	
Brc1cccc(-c2c[nH]nn2)c1	> 100 µM	2 µM	> 100 µM	> 100 µM	Active	0.023 µM		IC50 [2]: 0.94 µM
CCc1cccc(-c2c[nH]nn2)c1	> 100 µM	13 µM	> 100 µM	> 100 µM	Active	0.03 µM		IC50 [2]: 1.1 µM
Nc1cccc(-c2c[nH]nn2)c1	> 100 µM	1500 µM	> 100 µM	> 100 µM	Active	4 µM		IC50 [2]: > 100 µM
FC(F)(F)c1cc(-c2c[nH]nn2)ccn1	> 100 µM	15 µM	> 100 µM	> 100 µM	Active	0.34 µM		IC50 [2]: 56 µM
FC(F)(F)c1ccccc1-c1c[nH]nn1	> 100 µM	650 µM	> 100 µM	> 100 µM	Active	20 µM		IC50 [2]: > 100 µM
Cc1cccc(-c2cnnn2-c2ccccc2)c1							inactive	
Cc1cccc(N)c1-c1c[nH]nn1		1200 µM						
Cc1cccc(-c2c[nH]nn2)c1	> 100 µM	22 µM	> 100 µM	> 100 µM	Active	0.12 µM		IC50 [2]: 7 µM
c1nnn[nH]1 [TETRAZOLE]								pKa (physchem): 4.79
Cn1ncc(-c2ccccc2)n1							inactive	
Cn1cc(-c2ccccc2)nn1							inactive	
c1ccc(Cc2c[nH]nn2)cc1							inactive	
Cn1nncc1-c1cccc(Cl)c1							inactive	
Brc1cc(-c2c[nH]nn2)ccn1	> 100 µM	3.3 µM	> 100 µM	> 100 µM	Active	0.05 µM		IC50 [2]: 2.9 µM
O=[N+]([O-])c1cccc(-c2c[nH]nn2)c1	> 100 µM	15 µM	> 100 µM	> 100 µM	Active	0.11 µM		IC50 [2]: 24 µM
Cc1c(Cl)cccc1-c1c[nH]nn1		72 µM						
